This is an account of results in ChEMBL document CHEMBL2086265, “Design of inhibitors of Helicobacter pylori glutamate racemase as selective antibacterial agents: incorporation of imidazoles onto a core pyrazolopyrimidinedione scaffold to improve bioavailabilty” (Bioorg Med Chem Lett, 2012).

The term MIC denotes the smallest concentration in the dilution series that meets the test's criterion for growth inhibition. The low end stands for a more susceptible organism, the high end for a less susceptible organism. The term bioavailability denotes the share of a dose that reaches the circulation, judged against a reference dose that is usually intravenous. Read a high bioavailability as much systemic uptake. Broadly, the half-life is how long it takes for the measured level to halve. Low values mean fast loss, high ones slow loss. Broadly, the IC50 is the concentration that gives 50% inhibition. A high value points to weaker potency in that assay. For orientation: pKa means the negative logarithm of the acid dissociation constant. The low end stands for a group that gives up its proton readily, the high end for a group that holds its proton tightly.

A short description of data set [1]: Intrinsic clearance in human liver microsomes at 2 uM assessed per mg of protein. Format: ADME, Microsome. The settings on record: read-out: CLH.
Data set [2] is described as follows: Plasma protein binding in mouse at 10 uM after 16 hrs by Dianorm method. Format: ADME, cell-free. The settings on record: read-out: PPB (converted).
The subject of data set [3] is Helicobacter pylori. In words: Antibacterial activity against wild type Helicobacter pylori 055. It is filed as functional.
Data set [4] concerns Helicobacter pylori. The data set is described as follows: Antibacterial activity against Helicobacter pylori infected in mouse assessed as log reduction CFU at 40 mg/kg administered QID for 2 days relative to untreated control.
Data set [5] can be described thus: Intrinsic clearance in mouse liver microsomes at 2 uM assessed per mg of protein. It is filed as ADME, Microsome. The settings on record: read-out: CLH. (In general: Liver microsomes are a subcellular fraction often used to study metabolism.)
Data set [6] can be described thus: Oral bioavailability in mouse at 40 mg/kg. The settings on record: in vivo. It is filed as ADME, organism-based.
The nature of data set [7]: Half life in mouse at 5 mg/kg, iv and 40 mg/kg, po. Format: ADME, organism-based. The settings on record: in vivo.
Data set [8] is described as follows: Volume of distribution at steady state in mouse at 5 mg/kg, iv and 40 mg/kg, po. Format: ADME, organism-based. The settings on record: in vivo, read-out: Vdss.
In a further data set the target is T1, Glutamate racemase (Helicobacter pylori J99, UniProt Q9ZLT0).
T1 sequence (Q9ZLT0 whole entry): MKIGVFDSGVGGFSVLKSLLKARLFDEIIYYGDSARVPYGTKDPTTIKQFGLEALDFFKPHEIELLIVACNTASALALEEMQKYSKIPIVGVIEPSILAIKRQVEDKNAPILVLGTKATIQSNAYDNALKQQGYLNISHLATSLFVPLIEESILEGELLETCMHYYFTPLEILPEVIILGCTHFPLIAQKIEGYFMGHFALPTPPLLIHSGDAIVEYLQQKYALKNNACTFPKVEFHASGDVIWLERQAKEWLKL
The data set is described as follows: Inhibition of Helicobacter pylori J99 glutamate racemase. In outline: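 The racemase was expressed from the murI gene of H. pylori J99 chromosomal DNA. IC50 was taken as the mean of duplicate determinations, using a method cited from earlier work.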

In data set [9] the test system is Helicobacter pylori. In words: Antibacterial activity against AcrAB-TolC efflux pump-dificient Helicobacter pylori. Format: functional.
A short description of data set [10]: Dissociation constant, pKa of the compound. Format: physicochemical.
Data set [11] can be described thus: Clearance in mouse at 5 mg/kg, iv and 40 mg/kg, po. It is filed as ADME, organism-based. The settings on record: in vivo.
Data set [12] deals with Helicobacter pylori. In words: Antibacterial activity against Helicobacter pylori infected in mouse assessed as log reduction CFU at 10 mg/kg administered BID for 2 days relative to untreated control. It is filed as functional.
In data set [13] the test system is Helicobacter pylori. The data set is described as follows: Ratio of MIC for wild type Helicobacter pylori 055 to MIC for AcrAB-TolC efflux pump-dificient Helicobacter pylori.
Data set [14] is described as follows: Inhibition of Enterococcus faecalis MurI.
Data set [15] can be described thus: Inhibition of Escherichia coli MurI.
A short description of data set [16]: Inhibition of Staphylococcus aureus MurI.
Data set [17] is described as follows: Plasma protein binding in mouse. The settings on record: read-out: PPB (converted). It is filed as ADME, cell-free. In a few lines:
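Plasma protein binding in mouse plasma used a […] compound solution in a dialysis plasma well, incubated at 37 °C for 16 h. Free fraction came from the ratio of drug in buffer to drug in buffer plus plasma wells, both quantified by LC/MS.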

Values after ≈ are worked out from the molar mass of the structure shown.

Turning to `C#CCn1c(=O)c2c(-c3cncn3C)n(Cc3ccnc4ccc(Cl)cc34)nc2n(CC2CC2)c1=O`, the microsomal CLint at 2 µM in data set [1] is less than 14 µL/min/mg; in [5] it was 18 µL/min/mg. The fraction unbound at 16 h, 10 µM in [2] was 0.96. Also, the MIC stood at 2 µg/mL (≈ 4 µM) in the data set with Helicobacter pylori [3] and 0.5 µg/mL (≈ 1 µM) against Helicobacter pylori [9]. The FC in the data set with Helicobacter pylori [4] was determined as 1. This molecule yielded a bioavailability in [6] of 100%. For the same molecule, in [7], the half-life is 2.1 h. Further, in data set [8], the Vd was 3.6 L/kg. This molecule also registered an IC50 against Glutamate racemase of 0.024 µM. The pKa in data set [10] stood at 7.2. In data set [11], this molecule gave a clearance of 20 mL/min/kg.
Regarding `COc1c(N2CCO[C@@H](CN(C)C)C2)c(F)cc2c(=O)c(C(=O)O)cn(C3CC3)c12`, in the data set with Helicobacter pylori [12], the FC worked out at 5.
In the case of `Cn1cc(C#N)cc1-c1c2c(=O)n(C)c(=O)n(CC3CC3)c2nn1Cc1ccnc2ccc(Cl)cc12`, the microsomal CLint at 2 µM is 14 µL/min/mg in data set [1] and 50 µL/min/mg in [5]. In addition, the Ratio entry in the data set with Helicobacter pylori [13] is on record as “<=2”. Also, the results for the MIC in the data set on Helicobacter pylori [3] and in the data set with Helicobacter pylori [9] were 0.5 µg/mL (≈ 1 µM) and 0.8 µg/mL (≈ 1.6 µM), respectively. In addition, the IC50 was more than 400 µM in data set [14], more than 400 µM in [15], 0.025 µM at Glutamate racemase and more than 400 µM in [16].
In the case of `CC(C)Cn1c(=O)n(C)c(=O)c2c(-c3ccncc3)n(Cc3cccc4ccccc34)nc21`, the IC50 in [14], in [15] and in data set [16] was more than 400 µM throughout.
Regarding `Cn1cncc1-c1c2c(=O)n(C)c(=O)n(CC3CC3)c2nn1Cc1ccnc2ccc(Cl)cc12`, the microsomal CLint at 2 µM in [1] is less than 17 µL/min/mg; in [5] it was 21 µL/min/mg. The fraction unbound at 16 h, 10 µM in data set [2] is more than 0.969. Moreover, the MIC against Helicobacter pylori [3] came out at 2 µg/mL (≈ 4.2 µM); in the data set with Helicobacter pylori [9], 0.25 µg/mL (≈ 0.525 µM). In data set [6], this molecule came in with a bioavailability of 76%. For the same molecule, the half-life in data set [7] is 0.7 h. In addition, the Vd in data set [8] turned out to be 1.2 L/kg. For the same molecule, the midpoint of inhibition against Glutamate racemase, the IC50, lay at 0.041 µM. The clearance in data set [11] came to 14 mL/min/kg.
`Cn1cc(S(C)(=O)=O)cc1-c1c2c(=O)n(C)c(=O)n(CC3CC3)c2nn1Cc1ccnc2ccc(Cl)cc12` returned an MIC against Helicobacter pylori [3] of 2 µg/mL (≈ 3.62 µM). Moreover, in data set [17], the fraction unbound is 0.03. For the same molecule, the IC50 is more than 400 µM in [14], more than 400 µM in data set [15], 0.034 µM against Glutamate racemase and more than 400 µM in data set [16]. This molecule yielded a bioavailability in [6] of 13%. The clearance in data set [11] was 15 mL/min/kg.
